Most compounds without a hit are left out; they make up all but 4.9% or so of the library.
Hep lipid drop = inhibitors of hepatocyte lipid droplet formation, primary screen, imaging, high-throughput imaging, BODIPY stain; AML12 mouse hepatocytes, oleate lipid droplets; inhibition, % at 6.5 µM; 240,000 tested, 0.4% active; AID 1656, 2009;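 active means lipid droplet intensity inhibited by at least 50%, with more than 500 cells counted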
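Material – AML12 mouse liver cells · Also added – oleate loading, 100 µM · Compound dosing – 6.5 µM single-point dosing · Times – overnight treatment with compound plus oleate · Measured by – fluorescence imaging, 20x objective, two fields per well · Read-out – percent inhibition of filter-corrected integrated lipid droplet intensity per well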
CHT block = inhibitors of human choline transporter CHT | High affinity choline transporter 1 (Homo sapiens), Q9GZV3 | CHT-expressing cells, membrane potential dye, choline response; hits give low values | B-score at 10 µM | 310,000 tested, 0.86% active;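 active means B-score over 3 SD under the library average, and starting fluorescence ratio not unusually high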;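 further: choline stimulus applied at its EC90 after an EC20 pre-addition; B-score computed on integrated fluorescence ratio after choline addition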
Target sequence (Q9GZV3 whole entry, looked up): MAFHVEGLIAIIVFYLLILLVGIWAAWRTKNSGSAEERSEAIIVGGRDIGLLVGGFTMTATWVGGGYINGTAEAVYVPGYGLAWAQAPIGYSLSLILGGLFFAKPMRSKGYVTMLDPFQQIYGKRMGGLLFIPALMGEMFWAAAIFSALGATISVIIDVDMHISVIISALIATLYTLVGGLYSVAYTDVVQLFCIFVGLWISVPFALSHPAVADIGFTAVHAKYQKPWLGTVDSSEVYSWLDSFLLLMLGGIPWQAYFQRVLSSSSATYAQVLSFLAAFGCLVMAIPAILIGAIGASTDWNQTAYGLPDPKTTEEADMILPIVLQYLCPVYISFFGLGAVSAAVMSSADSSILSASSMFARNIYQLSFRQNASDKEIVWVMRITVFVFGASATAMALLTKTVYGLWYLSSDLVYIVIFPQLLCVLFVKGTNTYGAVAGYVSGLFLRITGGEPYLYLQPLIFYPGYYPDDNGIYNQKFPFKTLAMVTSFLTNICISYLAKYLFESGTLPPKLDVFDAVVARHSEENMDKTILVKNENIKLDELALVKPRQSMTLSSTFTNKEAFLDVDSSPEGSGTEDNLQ
PHOSPHO1 block = PubChem AID 1565; 290,000 tested, 1.1% active; recombinant PHOSPHO1, absorbance phosphatase assay; inhibition, % at 13.3 µM; Phosphoethanolamine/phosphocholine phosphatase (Homo sapiens), Q8TCT1; in the data active means inhibition above about 60%
HSF1 inh = HSF1 inhibitors in luciferase reporter cells, primary screen, cell-based, NIH3T3, luminescence; 300,000 tested, 0.77% active; NIH3T3-HGL HSE-luciferase, MG132-induced, luminescence 8 h; hits give low values; activity change, negative = inhibition, % at 7.5 µM (by protocol);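 active means more than half of replicate wells show activity change below -50%, luminescence cut by over half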;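 further: luciferase reports HSF-1 transcriptional activity via heat shock element; 0% = median of DMSO wells and -100% = zero luminescence signal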
CHT PAM = CHT positive allosteric modulators, primary screen, cell-based, membrane potential dye, choline EC20; 310,000 tested, 0.49% active; CHT-expressing cells; hits give high values; LV-AA mutant CHT in HEK293 cells; AID 488977, 2010; B-score at 10 µM; High affinity choline transporter 1 (Homo sapiens), Q9GZV3;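 active means initial fluorescence not abnormally high and integrated response B-score, plate-corrected, over 3 SD above library mean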
HSF-1 act = HSF-1 activators, primary screen, NIH3T3-HGL cells, MG132 stress, luminescence, single point; NIH3T3-HGL HSF-1 luciferase reporter, 8 h; 100% = twice DMSO control signal; activation, % at 9 µM; 300,000 tested, 1.7% active; AID 504408, 2011;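 active means mean replicate activation of at least 50% with a set share of replicates each reaching 50%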;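 further: 0% = median of the neutral control wells and 100% = twice that signal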
* hit, by the source's call; i = inactive; ? = inconclusive; / = no result given.

SMILES | Hep lipid drop | CHT block | PHOSPHO1 block | HSF1 inh | CHT PAM | HSF-1 act
CCN(CCCNC(=O)CCc1nc(-c2ccc(OC)cc2)no1)c1cccc(C)c1 | 4 | i | 20 | 39 | i | 62*
COc1ccc(-c2noc(CN3CCN(C(=O)c4cccs4)CC3)n2)c(OC)c1OC | 4 | i | 12 | 1 | i | 10
CCn1c(SCC(=O)c2[nH]c(C)c(C(C)=O)c2C)nnc1-c1ccccc1 | / | i | 75* | 7 | i | 8
O=C1C=C(NCc2ccccc2)c2ccccc2C1=O | 0 | / | 37 | 51 | / | 70*
Cc1cc(/C=C2\SC(=S)N(C)C2=O)c(C)n1-c1ccc(O)cc1 | 6 | i | 28 | -52* | i | -51
C/C(=N\Nc1ccc([N+](=O)[O-])cc1)c1ccc(-n2nncc2C)cc1 | -6 | i | -15 | -14 | i | 1
CCCn1c(SCC(=O)NC2CCCC2)nnc1C(C)C | 2 | i | 20 | -6 | i | -4
Cc1nn(Cc2n[nH]c(=S)n2Cc2ccccc2)c(C)c1Cl | / | i | 99* | 1 | i | -1
CCCC(=O)Nc1cccc(NC(=O)c2cccc([N+](=O)[O-])c2C)c1 | -35 | i | 3 | -71* | i | -77
COc1cccc(CNC(=S)Nc2cccc(Cl)c2C)c1 | 0 | i | / | -4 | i | -12
Cc1nc([N+](=O)[O-])c(SCC(N)=O)n1Cc1ccccc1 | -4 | i | 13 | -4 | i | 16
O=C(CSc1nnc2ccc(-c3ccccn3)nn12)Nc1ccc(F)cc1F | / | i | / | -8 | i | -16
CC(C)(C)c1ccc(-c2cc(-c3ccccc3O)[nH]n2)cc1 | 2 | i | 40 | -72* | i | -75
Cc1cccc(CN2CCC(C(=O)Nc3ccc(-n4nc(C)cc4C)cc3)CC2)n1 | -3 | i | 16 | 6 | i | 2
O=c1c2c3c(sc2nc(NCCO)n1Cc1ccco1)CCCCC3 | -1 | i | -18 | -57* | i | -61
COc1ccc(-c2cc(CCCC(=O)NCCc3ccccc3)no2)cc1 | -8 | i | 18 | 4 | i | 18
Cc1ccc2nc(N3CCN(Cc4nnnn4Cc4ccccc4)CC3)c(C#N)cc2c1 | 2 | i | 6 | -62* | i | -69
O=c1c(C(c2ccccc2)c2c(O)sc3ccccc3c2=O)c(O)sc2ccccc12 | 2 | -5.2* | 7 | 8 | i | 20
Oc1ccc(/C=N/Nc2cccc3cccnc23)c(O)c1 | -19 | i | -17 | 58 | i | 85*
Cn1c(SCC(=O)c2ccc3c(c2)OCO3)nnc1-c1ccccn1 | -7 | i | -89 | 15 | i | 17
Cc1ccc(C(c2nnnn2C2CCCC2)N2CCc3ccccc32)cc1 (configuration not stated) | 0 | i | 1 | 16 | i | 59*
Cc1ccsc1C(=O)NNC(=O)C1C2C=CC(C2)C1C(=O)O (configuration not stated) | -3 | i | -7 | / | i | /
Cc1cccc(C(c2c(C)nn(-c3ccccc3)c2N)c2c(C)nn(-c3ccccc3)c2N)c1 | -25 | i | 97* | 68 | i | 83*
CCCCn1c(SCc2nc3ccccc3s2)nc2cc(S(N)(=O)=O)ccc21 | 16 | i | 32 | 52 | i | 75*
Cc1ccc(C(=O)CSc2nsc(C)c2C#N)cc1 | -5 | i | 45 | 11 | i | 16
SMILES | Hep lipid drop | CHT block | PHOSPHO1 block | HSF1 inh | CHT PAM | HSF-1 act
O=C(c1ccccn1)N(Cc1ccco1)C1(C(=O)NC2CCCC2)CCCCC1 | -40 | i | 13 | 23 | i | 61*
Cc1cc(Cl)ccc1NC(=S)NCCc1ccc(Cl)cc1 | -17 | i | 19 | 9 | i | 33
COc1ccc(-n2nnc3c(=O)n(CC(=O)N4CCCc5ccccc54)cnc32)cc1 | 17 | i | 3 | -2 | i | 1
COc1cc(OC)c(NC(=O)[C@@H]2CCC(=O)N2C2OC(=O)c3c2ccc(OC)c3OC)cc1Cl (some centres not stated) | / | i | 40 | -5 | i | -2
O=C(Nc1ccc(F)cc1)c1ccc(=O)[nH]n1 | 17 | i | 7 | -71* | i | -74
Cn1cc(S(=O)(=O)Nc2ccc3c(c2)OCCO3)cn1 | 5 | i | -28 | -62* | i | -67
O=C(COC(=O)C1CC2C=CC1C2)Nc1ccc2c(c1)OC(F)(F)O2 (configuration not stated) | 7 | i | 9 | 88 | i | 105*
CCCc1cc(SCC(=O)Nc2c(C)n(C)n(-c3ccccc3)c2=O)n2c(nc3ccccc32)c1C#N | -9 | i | 100* | 2 | i | 13
CN1CCN(S(=O)(=O)c2cccc(C(=O)NCCC3=CCCCC3)c2)CC1 | / | i | / | -76* | i | -82
Cc1sc2nc(C3CC3)nc(SCC(=O)N3c4ccccc4CC3C)c2c1C (configuration not stated) | / | i | 6 | 4 | i | 10
Cc1ccc(SC[C@H](c2ccccc2)N2CCN(CCc3ccccc3)CCC2=O)cc1 | -11 | i | 44 | -4 | i | -3
COc1ccc(-c2nn(-c3ccccc3)cc2/C=C(\CC(=O)O)c2nc3ccccc3s2)cc1OC | 15 | i | 24 | -70* | i | -78
O=S(=O)(c1cc(Cl)ccc1Cl)N1CCC2(CC1)OCCO2 | -8 | i | 33 | -72* | i | -78
O=C(C1=C[C@H](c2ccc(Br)cc2)C[C@H](OCCCCO)O1)N1CCN(Cc2ccc3c(c2)OCO3)CC1 | -10 | i | 36 | -54* | i | -62
Cc1cc(-c2onc(C)c2C(=O)O)no1 | 6 | i | 37 | -4 | i | 0
COc1ccc(Cn2nnnc2CN2CCc3ccccc3C2)cc1 | 0 | i | -21 | -61* | i | -69
Cc1cc(C)cc(OC(=O)CS(=O)c2ccc(C(F)(F)F)cc2[N+](=O)[O-])c1 (configuration not stated) | / | i | -9 | 125 | i | 171*
S=c1[nH]c(-c2ccccc2)cn1/N=C/c1cccnc1 | -2 | i | 43 | 4 | i | 9
CCCCCCCCCCC[N+](C)(C)CC/C=C1/c2ccccc2Sc2ccc(Cl)cc21 | / | i | 14 | 5 | i | -3
Cc1ccc(N(C)S(=O)(=O)c2ccc(-c3cnc(C4CC4)o3)cc2)cc1 | ? | i | 1 | -7 | 6.4* | -4
CC(C)=CC(=O)Nc1ccc(Cl)cc1 | -1 | i | -30 | 27 | i | 51*
CSC1=C(C#N)C(c2ccccc2)C(C(C)=O)=C(C)N1 (configuration not stated) | 8 | i | 41 | 8 | i | 15
Cc1cccc(C(=O)NCC(=O)OCC(=O)N2CCc3ccccc32)c1 | 4 | i | 36 | -2 | i | 11
